# Source: PubChem BioAssay
# HCT116 bCat-KO: beta-catenin-lacking colon tumor cell growth suppression. HCT116 beta-catenin knockout viability, CellTiter-Glo, 60 h; active compounds read low. viability, % at 10 µM. 140,000 compounds, 1.5% hits. AID 818;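 active = viability at or under a set limit, the compound median less 4 SD, cut at about 6% in these data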
# PMI act hi M6P: PMI (human) activation, high substrate; P34949; coupled PMI enzyme assay, resazurin fluorescence, 20 min; active compounds read high; 1 = untreated enzyme, 0 = substrate-free blank; activation factor at 20 µM; 190,000 compounds, 0.34% hits; AID 1216;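 active = activation factor of 2 or more at 20 µM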
# Target sequence (P34949 whole entry, looked up): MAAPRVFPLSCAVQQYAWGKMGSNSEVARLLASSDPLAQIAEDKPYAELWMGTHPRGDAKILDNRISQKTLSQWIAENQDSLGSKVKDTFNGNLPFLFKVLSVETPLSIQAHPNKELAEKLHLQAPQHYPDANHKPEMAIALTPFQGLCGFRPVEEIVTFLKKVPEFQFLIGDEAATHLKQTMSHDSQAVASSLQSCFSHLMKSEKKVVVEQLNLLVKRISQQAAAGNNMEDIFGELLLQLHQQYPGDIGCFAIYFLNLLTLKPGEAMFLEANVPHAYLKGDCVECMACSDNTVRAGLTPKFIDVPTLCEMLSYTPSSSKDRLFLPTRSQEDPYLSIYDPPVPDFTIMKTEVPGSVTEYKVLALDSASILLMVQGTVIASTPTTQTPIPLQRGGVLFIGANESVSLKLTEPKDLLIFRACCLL
#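 assay system = human phosphomannose isomerase with PGI, G6PDH, diaphorase coupling enzymes | quantity = 15 ng/mL PMI | incubation = enzyme reaction with compound 20 min at room temperature | medium = HEPES pH 7.4 buffer with MgCl2 and Tween-20 | compound dosing = one concentration, 20 µM, in 1% DMSO | measured by = Diaphorase-driven resazurin-to-resorufin fluorescence, excitation 544, emission 590 nm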
# L major viab: Leishmania major promastigote growth inhibition | Leishmania major promastigotes, resazurin fluorescence viability | inhibition, % at 10 µM | 200,000 compounds, 9% hits; in the data active = inhibition above about 50%;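 note: promastigotes grown with compound for 44 hours at 28 °C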
# PTEN del growth: growth suppressors of cells with PTEN tumor suppressor deletion; HCT116 PTEN-null viability, CellTiter-Glo, 60 h; active compounds read low; 140,000 compounds, 1.2% hits; AID 827; viability, % at 10 µM;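 active = viability at or below a set limit, 4 SD under the median of all tested compounds, cut at about 3.7% in these data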;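 note: PTEN knockout HCT116 line with beta catenin targeted HCT116 as companion control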
# PMI act: increases human mannose-6-phosphate isomerase activity. P34949. purified human PMI, coupled resazurin fluorescence, 20 min; active compounds read high; 1 = vehicle control, 0 substrate-free wells. activation factor at 20 µM. 190,000 compounds, 0.005% hits. AID 1214;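 active = activation factor of 2 or more at 20 µM, relative to plate controls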
# A number is an active result; - = inactive; . = no result given. Shown are actives, neighbours in structure and some others; about 9.6% of the full set was active somewhere.
SMILES,HCT116 bCat-KO,PMI act hi M6P,L major viab,PTEN del growth,PMI act
CCOC(=O)N1CCN(S(=O)(=O)c2ccc(C(=O)NNc3nc4c(C)cccc4s3)cc2)CC1,-,-,-,-,-
Cc1cccc(S(=O)(=O)c2c(N)n(/N=C/c3cccnc3)c3nc4ccccc4nc23)c1,-,-,-,-,-
Cc1ccccc1OCCCC(=O)Nc1ccccc1C(F)(F)F,-,-,-,-,-
C=CCn1c(SCC(=O)N2CC(=O)Nc3ccccc32)nc2scc(-c3cccs3)c2c1=O,-,-,65,-,-
N#Cc1nc(COc2ccc(-c3ccccc3)cc2)oc1NCCCN1CCOCC1,-,-,64,-,-
O=C1CN(C(=O)CSc2nc3ccccc3n2CCc2ccccc2)c2ccccc2N1,-,-,58,-,-
CCOc1ccc(NC(=O)CN2CCN(CC(=O)c3ccc(OCC)cc3)CC2)cc1,-,2,-,-,-
CCCCn1c(C)cc(C)c(S(=O)(=O)c2ccccc2C)c1=O,-,-,97,-,-
Cc1ccc(Nc2nc(N/N=C\c3ccc4c(c3)OCO4)nc(N3CCOCC3)n2)cc1,.,-,54.0,.,-
CCCCOC(=O)C1=C(C)NC(=O)NC1c1ccc([N+](=O)[O-])s1 (configuration not stated),-,-,-,-,-
COc1cc(CC(C#N)(CO)c2nc3ccccc3[nH]2)ccc1OC(F)F (configuration not stated),-,-,82,-,-
C=C(C)C(=O)Nc1ccc(OC(F)(F)C(F)F)c(NC(=O)C(=C)C)c1,-,-,-,-,-
CCCCOc1cccc(C(=O)NC(=S)Nc2cccc(NC(=O)c3ccccc3Cl)c2)c1,-,-,-,-,-
CCCn1c(C(=O)OC)cc2c1ccn2-c1ccc(F)cc1,-,-,99,-,-
C[C@@H]1NC(=O)[C@H](CCCN=C(N)N)NC(=O)c2cc([N+](=O)[O-])cc(I)c2OCC[C@@H](C(=O)NC(CC(=O)O)C(N)=O)NC1=O (some centres not stated),-,-,-,-,-
CCOc1ccc2c(C)nc(NC3=NC(C)(C)C=C(C)N3)nc2c1,-,-,101,-,-
Clc1ccc(OCCN2CCN(c3ncnc4sccc34)CC2)cc1,-,-,-,-,-
CN(C)CC(O)COc1ccc(-c2ccc(C#N)cc2)cc1 (configuration not stated),-,-,98.0,-,-
Cc1ccc(-c2c(C(=O)NCc3ccc(F)cc3)oc(=O)c3ccccc23)cc1,-,-,74,-,-
COc1ccc(/C(C)=N/Nc2cccc(C(=O)O)c2)cc1OC,.,2.5,-,.,-
O=[N+]([O-])c1ccc(COc2ccccc2/C=N/O)cc1,-,-,-,-,-
O=C(Oc1cccc2cccnc12)c1cccs1,4.1,-,100,1.9,-
O=C(Cn1cc[n+](Cc2ccccc2)c1)c1ccc([N+](=O)[O-])cc1,.,-,-,.,-
Cc1cc(O)c(/C=N/Nc2ccccc2Cl)c(=O)o1,-,2.2,-,-,-
CCOC(=O)C1=C(C)Nc2sc(C(=O)c3ccc(C)cc3)c(N)c2C1c1ccc(C(=O)OC)cc1 (configuration not stated),-,-,81,-,-
SMILES,HCT116 bCat-KO,PMI act hi M6P,L major viab,PTEN del growth,PMI act
Cc1ccc(NC(=O)c2c3c(nc4ccccc24)CCC3)cc1,.,-,-,.,-
CCOC(=O)N1CCN(S(=O)(=O)c2ccc(C(=O)NNc3nc4ccc(Cl)cc4s3)cc2)CC1,4.4,-,-,3.6,-
C/C(=N\NC(=O)CCCNc1ccc(C)cc1)c1ccccn1,5.8,-,98,-,-
CCOC(=O)c1oc2c(CN3CCN(C)CC3)c(O)ccc2c(=O)c1-c1ccccc1OC,-,-,-,-,-
Cc1cccc(C)c1NC(=O)CCCSc1nnc(-c2ccc(F)cc2)n1-c1ccccc1,-,-,-,-,-
Cn1c(=O)[nH]c(=O)c2c1nc(N1CCN(Cc3ccccc3)CC1)n2CCCc1ccccc1,5.6,-,-,-,-
CCOc1ccc(S(=O)(=O)NCC2CCCO2)c2cccnc12 (configuration not stated),-,-,-,-,-
COC(=O)C1=C(CN2CCc3ccccc32)NC(=O)NC1c1cc(C)ccc1C (configuration not stated),-,-,70,-,-
CCCCCCc1nc2ccccc2c(=O)n1NC(=O)c1c(O)c2cccc3c2n(c1=O)CCC3,-,-,-,-,-
CCOC(=O)c1cc(-c2ccc(F)cc2)n(CCC(=O)NC2CCN(Cc3ccccc3)CC2)c1C,.,-,80,.,-
CCOC(=O)c1c(NC(=O)CSc2nnc3c(n2)[nH]c2ccccc23)sc2c1CCN(C)C2,.,.,100,.,.
COc1cc2c(cc1OC)CN(C(=O)c1ccc(S(=O)(=O)N(C)c3ccccc3)cc1)CC2,.,-,99,.,-
C/C(=N\N1CCN(C)CC1)c1ccc(OC(F)F)cc1,.,-,-,.,-
CC1CCc2c(sc3nc(CN4CCOCC4)nc(N4CCc5ccccc5C4)c23)C1 (configuration not stated),-,-,-,-,-
Cc1c2c(c(C)n1C)C(C(=O)NC1CCCCC1)N(Cc1ccccc1)C2=O (configuration not stated),.,-,-,.,-
CCN(CC)CCNC(=O)c1c(O)c2cc(OC)c(OC)cc2[nH]c1=O,-,-,79,-,-
O=C(Nc1ccon1)C12CC3CC(C1)CC(n1cnc([N+](=O)[O-])n1)(C3)C2,.,-,61.9,.,-
Cc1ccc2nc(N/N=C/c3ccccc3C#N)nc(-c3ccccc3)c2c1,-,-,62,-,-
COc1ccc(S(=O)(=O)N2CCOCC2)cc1NC(=O)COc1cccnc1[N+](=O)[O-],.,-,-,.,-
Cc1ccc(N(CC(=O)N/N=C/c2cccc(Br)c2)S(C)(=O)=O)cc1,-,-,-,-,-
Cn1c(=O)[nH]c(=O)c2c1nc(N1CCNCC1)n2Cc1cccc2ccccc12,-,-,83,-,-
CCCN(CCC)C(=O)CC(c1ccccc1)c1cc(C)ccc1O (configuration not stated),-,-,-,-,-
CC(C)NC(=S)N(CCc1ccncc1)C(C)C,.,-,-,.,-
C/C(=N\NC(N)=S)C1(C)CCCCC1,-,-,-,-,-
CCOC(=O)/C(=N\Nc1ccc(Br)cc1)N1CCN(c2ccccc2OC)CC1,.,2.4,-,.,-
CCc1cccc(NC(=O)C2CCN(S(=O)(=O)c3c(C)noc3C)CC2)c1,.,-,63.6,.,-
CCCCC(=O)Nc1cccc(NC(=S)NC(=O)Cc2ccccc2)c1,-,-,52,-,-
C/C(=N\NC(N)=S)C12CC3CC(CC(C3)C1)C2,-,-,101,-,-
O=Cc1ccc(-c2ccccc2C(=O)O)o1,.,-,-,.,-
O=C(Oc1cccc(NC(=O)c2cccs2)c1)c1cccc(S(=O)(=O)N2CCCC2)c1,-,-,62.0,-,-
